HCT116 bCat-KO – beta-catenin-lacking colon tumor cell growth suppression; HCT116 beta-catenin knockout viability, CellTiter-Glo, 60 h; hits give low values; viability, % at 10 µM; AID 818; 140,000 compounds, 1.5% hits;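 active = viability at or under a set limit, the compound median less 4 SD, cut at about 6% in these data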;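 also: 0% = Hyamine 1622 control at 20 µM and 100% = untreated cell control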
Autophagy mod – autophagy modulation, high-content screen. MEF GFP-LC3 puncta imaging; test concentration mostly 10 µM. 190,000 compounds, 0.98% hits. calls only at 10 µM (by protocol);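 active = percentage of spot-positive cells more than 3 SD above its plate mean, without a fluorescence outlier flag or 80% toxicity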;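 also: spot-positive cell cutoff set from DMSO-treated cells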
Dynein transport – dynein cargo transport inhibition; 3617.4 mouse cells, GR-EGFP nuclear translocation imaging; test concentration mostly 20 µM; stimulated with dexamethasone, 1 µM; hits give low values; z-score, hits read low; 220,000 compounds, 0.47% hits; AID 1381;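 active = plate z-score of nuclear minus cytoplasmic receptor signal below a set negative limit, without overly bright fluorescence or cell loss, cut at about -3.5 in these data, passing the limit was not always enough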;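 also: z-score of nuclear minus cytoplasmic ring GR-EGFP intensity difference per well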
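Buffer or medium: tet-free, stripped-serum medium; reagent: dexamethasone at 1.0 µM final, 30 min; incubation: 48 h induction, 1 h compound, 30 min dex at 37 °C; measured by: formaldehyde fixation, Hoechst nuclear stain, 10x automated fluorescence imaging; read-out: nuclear-to-cytoplasmic GR-EGFP distribution per well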
L major viab – inhibitors of Leishmania major promastigote growth. Leishmania major promastigotes, resazurin fluorescence viability. inhibition, % at 10 µM. 200,000 compounds, 9% hits. AID 1063; in the data active = inhibition above about 50%;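 also: promastigotes grown with compound for 44 hours at 28 °C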
HCT116 PTEN-null – PTEN-deleted cell growth suppression; AID 827; HCT116 PTEN-null viability, CellTiter-Glo, 60 h; hits give low values; viability, % at 10 µM; 140,000 compounds, 1.2% hits;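 active = viability at or below a set limit, 4 SD under the median of all tested compounds, cut at about 3.7% in these data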;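 also: PTEN knockout HCT116 line with beta catenin targeted HCT116 as companion control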
L major 1uM – inhibitors of Leishmania major promastigote growth, repeat at 1 uM | shares compounds with L major viab | AID 1258 | inhibition, % at 1 µM | L. major promastigote growth, resazurin fluorescence, 48 h | 1,100 compounds, 13% hits;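 active = inhibition above about 50% in both repeat tests, limit read from the data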
Starred values were filed as active, the others as inactive. This is a sample that favours compounds with a hit; in the whole collection about 9.2% have one here.

O=C(C1CCCN(CCCc2ccccc2)C1)N1CCCCC1 (stereo not drawn) was read as HCT116 bCat-KO 78.1, Autophagy mod inactive, Dynein transport 0.00684, L major viab -7.9 and HCT116 PTEN-null 86.1.
Screening Cc1cccc2cc(-c3ccccc3)c(-c3ccccc3)c[n+]12 returned HCT116 bCat-KO 12.4, Autophagy mod inactive, Dynein transport -0.458, L major viab 100.1*, HCT116 PTEN-null 12.0 and L major 1uM 30.0.
Screening C=CCNC(=S)NNC(=O)c1ccncc1 returned Autophagy mod inactive, Dynein transport -1.46 and L major viab -6.6.
C=CCON/C(CCC)=C1\C(=O)CC(C)(C)CC1=NC was read as Dynein transport 0.113.
N#Cc1ccc(NC(=S)Nc2ccccc2)cc1 was read as HCT116 bCat-KO 92.2, Autophagy mod inactive, Dynein transport 1.09, L major viab 62.1*, HCT116 PTEN-null 101.1 and L major 1uM 0.2.
For O=C(c1cn(-c2ccccc2)nc1-c1ccc(Cl)s1)N1CCOCC1 the results were HCT116 bCat-KO 85.0, Autophagy mod inactive, Dynein transport 0.0626, L major viab 63.9*, HCT116 PTEN-null 79.5 and L major 1uM -14.4.
Screening O=Cc1cn(-c2ccccc2)nc1-c1ccc2c(c1)OCCO2 returned HCT116 bCat-KO 59.2, Autophagy mod inactive, Dynein transport 0.273, L major viab 96.3*, HCT116 PTEN-null 59.8 and L major 1uM 6.4.
For O=C(NCc1ccco1)C(=O)c1c[nH]c2ccccc12 the results were Autophagy mod inactive, Dynein transport -0.44 and L major viab -9.4.
`CC(C)(C)NC(=O)C(=O)NNC(=O)c1cccc([N+](=O)[O-])c1` gave Autophagy mod inactive, Dynein transport -0.988 and L major viab 1.5.
For CC1=NNC(=O)C1CCC(=O)N/N=C\c1ccccc1[N+](=O)[O-] (stereo not drawn) the results were HCT116 bCat-KO 101.2, Autophagy mod inactive, Dynein transport 0.0313, L major viab -6.0 and HCT116 PTEN-null 103.0.
O=S(=O)(/N=C(\c1ccccc1F)N1CCCCC1)c1ccccc1 was read as HCT116 bCat-KO 98.5, Autophagy mod inactive, Dynein transport 0.332, L major viab -2.4 and HCT116 PTEN-null 105.6.
`CCn1cc[n+](C)c1P(c1ccccc1)c1ccccc1` gave HCT116 bCat-KO 83.4, Autophagy mod inactive, Dynein transport -0.451, L major viab 98.2*, HCT116 PTEN-null 84.8 and L major 1uM 19.9.
`NC(=O)NC(=O)COC(=O)CCCCCNS(=O)(=O)c1ccc2c(c1)OCCO2` gave Autophagy mod inactive, Dynein transport -1.47 and L major viab -7.8.
CCN(CC)S(=O)(=O)c1cc(NC(=O)Cn2cnc3ccccc3c2=O)ccc1C was read as HCT116 bCat-KO 60.5, Autophagy mod inactive, Dynein transport -0.616, L major viab 19.0 and HCT116 PTEN-null 71.9.
For COc1ccc(Cn2c(CCC(=O)Nc3ccccc3OC)nc3cccnc32)cc1 the results were Autophagy mod inactive, Dynein transport -0.979 and L major viab 18.1.
`N#Cc1c(NC(=O)C2CC(Cl)=CCC2C(=O)O)sc2c1CCCC2` (stereo not drawn) gave Autophagy mod inactive, Dynein transport -0.159 and L major viab -8.0.
For Clc1ccc2[nH]cc(-c3nnnn3-c3ccc4ccccc4c3)c2c1 the results were HCT116 bCat-KO 34.5, Autophagy mod inactive, Dynein transport -0.0272, L major viab 98.7*, HCT116 PTEN-null 25.5 and L major 1uM 85.9*.
`Cc1ccc(N2CN(Cc3cccnc3)CNC2=S)c(C)c1` gave HCT116 bCat-KO 84.8, Autophagy mod inactive, Dynein transport -0.505, L major viab 85.7*, HCT116 PTEN-null 86.3 and L major 1uM 45.9.
Screening CN(C)S(=O)(=O)c1cccc(NC(=O)c2ccc3nccnc3c2)c1 returned Dynein transport -0.0671.
